According to article PMC9389372 (RSC Advances, 2022):

What was measured:
[1] = target: Human acetylcholinesterase (Homo sapiens, UniProt P22303); assay: AChE inhibition, modified Ellman's spectrophotometric method; assay type: biochemical; conditions: read-out: AChE % inhibition, 10^−3 M
[2] = target: human butyrylcholinesterase (Homo sapiens, UniProt P06276); assay: BChE inhibition, modified Ellman's spectrophotometric method; assay type: biochemical
MAO-A = target: T1, MAO-A (Homo sapiens, UniProt P21397); assay: MAO-A inhibition, in vitro fluorometric method; assay type: biochemical
T1 sequence (P21397 1-527): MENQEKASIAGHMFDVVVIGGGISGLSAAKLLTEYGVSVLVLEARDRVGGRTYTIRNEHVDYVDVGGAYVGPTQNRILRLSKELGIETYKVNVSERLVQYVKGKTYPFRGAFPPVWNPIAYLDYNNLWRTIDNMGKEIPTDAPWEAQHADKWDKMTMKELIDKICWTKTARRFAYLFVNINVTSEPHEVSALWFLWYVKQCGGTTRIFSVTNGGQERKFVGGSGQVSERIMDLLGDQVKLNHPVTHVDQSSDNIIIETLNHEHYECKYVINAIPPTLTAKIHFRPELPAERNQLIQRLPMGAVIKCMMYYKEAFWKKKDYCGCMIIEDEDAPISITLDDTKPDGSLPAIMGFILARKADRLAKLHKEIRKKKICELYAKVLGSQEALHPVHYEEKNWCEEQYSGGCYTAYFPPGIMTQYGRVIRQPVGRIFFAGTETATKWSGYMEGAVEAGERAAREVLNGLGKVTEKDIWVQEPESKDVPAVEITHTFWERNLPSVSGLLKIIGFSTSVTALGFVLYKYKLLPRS

beta amyloid 1–42 (Aβ42) = beta amyloid 1–42 (Aβ42) (Homo sapiens, UniProt P05067); assay: fluorometric beta amyloid 1–42; assay type: biochemical; conditions: read-out: Percent inhibition of beta amyloid 1–42 (Aβ42) peptide aggregation
Sequence of beta amyloid 1–42 (Aβ42) (P05067 672-713): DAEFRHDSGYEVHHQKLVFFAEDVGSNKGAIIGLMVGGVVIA

Cytotoxicity, MTT assay = assay type: cell-based; conditions: mouse, NIH/3T3 mouse embryonic fibroblast cells
In short: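 NIH/3T3 mouse embryonic fibroblasts, incubated according to the supplier's recommendation, were seeded at 1 × 10⁴ cells per well. Viability was read by MTT assay following the group's previously described standard procedure.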

Sequence of human butyrylcholinesterase (P06276 29-602): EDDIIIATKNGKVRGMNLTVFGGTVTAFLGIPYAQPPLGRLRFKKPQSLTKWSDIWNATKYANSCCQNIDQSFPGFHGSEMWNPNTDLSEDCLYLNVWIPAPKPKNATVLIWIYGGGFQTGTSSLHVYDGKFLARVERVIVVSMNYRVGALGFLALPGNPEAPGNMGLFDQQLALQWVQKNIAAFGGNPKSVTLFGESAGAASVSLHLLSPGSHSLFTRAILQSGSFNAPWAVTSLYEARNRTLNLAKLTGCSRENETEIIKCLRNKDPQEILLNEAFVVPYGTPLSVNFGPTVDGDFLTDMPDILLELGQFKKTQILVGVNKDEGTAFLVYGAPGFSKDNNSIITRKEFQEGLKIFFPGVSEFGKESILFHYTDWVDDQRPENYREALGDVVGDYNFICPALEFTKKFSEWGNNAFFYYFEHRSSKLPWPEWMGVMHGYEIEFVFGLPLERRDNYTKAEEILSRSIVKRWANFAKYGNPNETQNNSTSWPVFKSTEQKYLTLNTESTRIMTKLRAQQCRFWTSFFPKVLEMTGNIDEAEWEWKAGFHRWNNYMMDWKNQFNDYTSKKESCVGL
Sequence of Human acetylcholinesterase (P22303 32-614): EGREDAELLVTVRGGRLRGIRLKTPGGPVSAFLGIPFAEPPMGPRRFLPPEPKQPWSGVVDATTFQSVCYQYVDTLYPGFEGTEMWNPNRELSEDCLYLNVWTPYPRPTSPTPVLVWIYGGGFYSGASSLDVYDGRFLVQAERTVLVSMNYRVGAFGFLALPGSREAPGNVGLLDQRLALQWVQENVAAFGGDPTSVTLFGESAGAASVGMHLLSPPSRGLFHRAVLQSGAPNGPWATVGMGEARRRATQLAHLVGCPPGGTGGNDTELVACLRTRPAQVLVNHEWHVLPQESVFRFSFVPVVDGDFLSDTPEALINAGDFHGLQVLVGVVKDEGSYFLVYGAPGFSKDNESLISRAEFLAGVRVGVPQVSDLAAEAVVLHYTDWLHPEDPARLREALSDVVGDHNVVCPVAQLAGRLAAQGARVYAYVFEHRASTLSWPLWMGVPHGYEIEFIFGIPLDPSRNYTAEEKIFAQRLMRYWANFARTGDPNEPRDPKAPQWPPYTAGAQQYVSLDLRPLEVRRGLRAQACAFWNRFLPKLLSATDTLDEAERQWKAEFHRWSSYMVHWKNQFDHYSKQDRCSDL

Compound CN(C)CCN1CCN(Cc2ccc(C(=O)Nc3nc4ccccc4s3)cc2)CC1 [4f, N-(Benzo[d]thiazol-2-yl)-4-((4-(2-(dimethylamino)ethyl)piperazine-1-yl)methyl)benzamide] has an inhibition at 1000 µM [1] of 96.4 ± 1.4%, an IC50 [2] of over 1000 µM and an inhibition at 100 µM ([2]; read-out: BChE % inhibition) of 32.8 ± 0.6%. The inhibition at 1000 µM ([2]; read-out: BChE % inhibition) was 45.3 ± 0.9%, the IC50 (MAO-A) was over 100 µM and the inhibition at 100 µM (MAO-A; read-out: MAO-A % inhibition) was 41.3 ± 0.9%. For the same compound, the inhibition at 1000 µM (MAO-A; read-out: MAO-A % inhibition) was 67.9 ± 1.1%, the inhibition at 0.01 µM (beta amyloid 1–42 (Aβ42)) was 58.6 ± 1.1% and the inhibition at 0.1 µM (beta amyloid 1–42 (Aβ42)) was 80.8 ± 2.1%. The inhibition at 1 µM (beta amyloid 1–42 (Aβ42)) was 90.6 ± 3.1%, the inhibition at 10 µM (beta amyloid 1–42 (Aβ42)) was 97.3 ± 3.2% and the IC50 (Cytotoxicity, MTT assay) was 72.9 ± 2.7 µM.
